In the library only some 3.8% were active in any assay of this set; here they are far more common.
CSC inhib: cancer stem cell inhibition; actives 1.1% (n = 300,000); cancer stem cell-like cells viability, luminescence; AID 2717; inhibition, % at 7.5 µM; in the data active = inhibition above about 75%; tested in HMLE shEcad cells
Beta apoptosis: blocks beta cell apoptosis. AID 435005. actives 0.8% (n = 300,000). protection from apoptosis, % (concentration not given with the values). INS-1E cytokine-induced death, ATP luminescence, 48 h; percent of positive-control rescue, neutral wells zero;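 active = Every replicate reaches about 75%, or at least half do and their mean reaches it too, limit read from the data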;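 note: 0% = cytokine-treated negative control wells and 100% = positive control rescue; higher means more ATP so stronger rescue from cytokine killing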
MC4R antag cAMP: blocks human MC4R cAMP signaling; P32245; MC4R-expressing cells, MTII-stimulated cAMP, LANCE TR-FRET; inhibition, % at 6.5 µM; actives 0.48% (n = 360,000);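 active = inhibition above its plate's cutoff, the mean of tested wells on that plate plus 3 SD, cut at about 29% in these data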;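 note: 0% = Melanotan II alone and 100% = Melanotan II plus saturating MCL0020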
Target sequence (P32245 whole entry, looked up): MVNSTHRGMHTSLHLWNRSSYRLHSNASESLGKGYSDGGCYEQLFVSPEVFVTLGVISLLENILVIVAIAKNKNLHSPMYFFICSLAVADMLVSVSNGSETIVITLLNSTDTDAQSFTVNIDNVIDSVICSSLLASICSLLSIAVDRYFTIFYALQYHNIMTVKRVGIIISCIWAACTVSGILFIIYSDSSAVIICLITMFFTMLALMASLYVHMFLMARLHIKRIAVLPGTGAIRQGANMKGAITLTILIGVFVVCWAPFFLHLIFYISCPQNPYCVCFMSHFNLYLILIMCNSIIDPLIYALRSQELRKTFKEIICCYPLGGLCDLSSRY
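Assay system: human MC4R-expressing U2OS cells; reagent: Melanotan II stimulation of cells; dosing: 6.5 µM single dose; timing: compound 30 min, challenge 1 h, detection 1 h; signal: TR-FRET cAMP assay; replicates: one well per compound, no replicates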
TMEM16A inh: blocks the mouse calcium-activated chloride channel TMEM16A; Q8BHY3; HEK293 TMEM16A/YFP iodide influx fluorescence, ionomycin; normalized B-score (activity score, 25-100; higher = stronger inhibition) at 10 µM; actives 1.2% (n = 310,000); AID 588511;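 active = ratio plate-corrected score three or more library SD toward inhibition, starting fluorescence score within five deviations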;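 note: score derived from kinetic fluorescence span divided by baseline fluorescence per well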
ANO1 activ: activators or potentiators of mouse TMEM16A chloride channel. HEK293 TMEM16A/YFP-H148Q/I152L, iodide quench fluorescence; hits give low values. AID 623877. actives 0.3% (n = 340,000). Q8BHY3. B-score at 10 µM;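 active = fluorescence-ratio B-score plate-corrected deviation score at least 3 library SD below zero, with starting fluorescence score within 5 deviations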;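 note: channel opened by trigger with iodide after compound preincubation; score built on the fluorescence ratio of max minus min over baseline; more negative score means more quench and so TMEM16A activation or potentiation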
MC4R barr agon: activates human MC4R beta-arrestin recruitment; P32245; actives 0.98% (n = 360,000); activation, % at 8.9 µM; U2OS MC4R beta-arrestin complementation, luminescence; percent of melanotan II response, DMSO zero;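 active = activation above a per-plate cutoff, the mean activation of sample wells on that plate plus 3 SD, cut at about 8% in these data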
MC4R barr conf: human MC4R beta-arrestin agonism confirmation | actives 31% (n = 2,400) | shares compounds with MC4R barr agon | AID 602192 | activation, % at 8.9 µM | U2OS MC4R beta-arrestin recruitment, luminescence; scaled DMSO 0%, Melanotan II 100%;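 active = mean activation across replicates above the hit cutoff set in the earlier primary screen, cut at about 8% in these data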
MOR-DOR barr ag: counter-screen for MC4R agonists: agonists of mu-delta opioid heterodimer; actives 5.8% (n = 2,400); activation, % at 9.2 µM; shares compounds with MC4R barr agon; U2OS PathHunter beta-arrestin, beta-gal luminescence; percent of deltorphin B response, DMSO zero;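 active = mean activation across replicates exceeds the hit threshold derived in the earlier primary screen, cut at about 18% in these data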;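 note: 100% = deltorphin B at 0.9 µM final and 0% = DMSO alone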
Active calls of the source: *.

Screening COc1cc(C(=O)NCC(=O)NNC(=O)C2COc3ccccc3O2)cc(OC)c1OC (centres undefined) returned Beta apoptosis 4, MC4R antag cAMP 6, ANO1 activ inactive and MC4R barr agon 1.
For CCOC(=O)c1cccc(NC(=O)CSc2nnc(COc3ccccc3C)o2)c1 the results were CSC inhib 8, Beta apoptosis 1, MC4R antag cAMP -12, TMEM16A inh inactive, ANO1 activ inactive, MC4R barr agon 11*, MC4R barr conf 3 and MOR-DOR barr ag 9.
COc1cccc(CN(Cc2ccccc2F)S(=O)(=O)c2ccc(S(=O)(=O)NCc3ccccc3)cc2)c1 was read as CSC inhib 12, Beta apoptosis 0, MC4R antag cAMP -1, TMEM16A inh inactive, ANO1 activ inactive, MC4R barr agon 22*, MC4R barr conf 8 and MOR-DOR barr ag 9.
Screening CCC(C)c1ccc(NC(=S)NC2CCN(Cc3ccccc3)CC2)cc1 (centres undefined) returned CSC inhib 36, Beta apoptosis 111*, MC4R antag cAMP 13, TMEM16A inh inactive, ANO1 activ inactive, MC4R barr agon 15*, MC4R barr conf 22* and MOR-DOR barr ag 14.
For CC(C)(C)NC(=O)NC(=O)COC(=O)c1ccc(OC(F)F)cc1 the results were CSC inhib -16, Beta apoptosis -8, MC4R antag cAMP -3, TMEM16A inh inactive, ANO1 activ inactive and MC4R barr agon 2.
Screening CCc1ccc(N(CC(=O)NCc2ccco2)C(=O)CCC(=O)Nc2ccccn2)cc1 returned CSC inhib -15, Beta apoptosis -9, MC4R antag cAMP 6, TMEM16A inh inactive, ANO1 activ inactive and MC4R barr agon -1.
For Oc1ccccc1/C=N/NC(=S)NC1CC2CCC1C2 (centres undefined) the results were CSC inhib 56, Beta apoptosis 23, MC4R antag cAMP 11, TMEM16A inh inactive, ANO1 activ inactive, MC4R barr agon 12*, MC4R barr conf -2 and MOR-DOR barr ag 7.
Screening C=CCOc1ccc(/C=C/C(=O)OCC(=O)NCc2cccc(OC)c2)cc1 returned MC4R antag cAMP 3, ANO1 activ inactive, MC4R barr agon 28*, MC4R barr conf 2 and MOR-DOR barr ag 5.
`COc1cccc(C(=O)Nc2nnc(-c3ccccc3)s2)c1` gave CSC inhib -12, Beta apoptosis 2, MC4R antag cAMP -4, TMEM16A inh inactive, ANO1 activ inactive, MC4R barr agon 13*, MC4R barr conf 2 and MOR-DOR barr ag 1.
Screening C=CCSc1nc2sc(-c3ccccc3)cc2c(=O)n1N returned CSC inhib -1, Beta apoptosis -3, MC4R antag cAMP 3, TMEM16A inh inactive, ANO1 activ inactive, MC4R barr agon 19*, MC4R barr conf 21* and MOR-DOR barr ag 21*.
`O=C(NCc1ccc2c(c1)OCO2)Nc1ccc2ccccc2c1` gave CSC inhib -6, Beta apoptosis -1, MC4R antag cAMP -4, TMEM16A inh inactive, ANO1 activ inactive, MC4R barr agon 11*, MC4R barr conf 0 and MOR-DOR barr ag 5.
`O=C(COC(=O)C1CCC(=O)N1)Nc1cccc([N+](=O)[O-])c1` (centres undefined) gave CSC inhib -15, Beta apoptosis -10, MC4R antag cAMP 2, ANO1 activ inactive and MC4R barr agon -1.
Screening COCCCNC(=O)c1c(-c2ccccc2)noc1C returned CSC inhib -11, Beta apoptosis 1, MC4R antag cAMP 8, TMEM16A inh inactive and MC4R barr agon 1.
For Cc1ccc(S(=O)(=O)NCC(=O)OC(C)C(=O)NC(=O)NC2CCCCC2)cc1C (centres undefined) the results were CSC inhib -2, Beta apoptosis -4, MC4R antag cAMP 20, ANO1 activ inactive and MC4R barr agon -4.

Assay outcomes deposited in PubChem by several laboratories.
